# This is a sample that favours compounds with a hit; in the whole collection about 3.5% have one here.
# Pf gamet viab = late stage P. falciparum gametocyte viability inhibitors, primary screen, ATP luminescence, HTS; inhibition, % at 10.9 µM; P. falciparum stage V gametocytes, 24 h; actives 0.065% (n = 150,000);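 active = inhibition above the mean plus 3 SD of compounds within the control limits, set per campaign, cut at about 38% in these data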;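 also: 0% = DMSO wells and 100% = medium only without gametocytes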
# APP 5'UTR act = activators of APP 5'UTR luciferase reporter, primary screen, SH-SY5Y cells; AID 1276, 2008; SH-SY5Y APP 5'UTR luciferase reporter, luminescence; zero percent = DMSO vehicle wells; actives 1% (n = 190,000); activation, % at 2 µM;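 active = activation above a set limit, based on mean plus 3 SD of controls, cut at about 140% in these data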
# FLuc inhib CS = firefly luciferase enzyme inhibitors, primary screen, artefact control for luciferase-based inhibitor screens, biochemical, luminescence, ATPLite. Luciferin 4-monooxygenase (Photinus pyralis), P08659. 10 min. inhibition, % at 10 µM. actives 1.5% (n = 200,000). AID 1006, 2008;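 active = inhibition above about 50% when tested at 10 µM, limit read from the data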
# Target sequence (P08659 whole entry, looked up): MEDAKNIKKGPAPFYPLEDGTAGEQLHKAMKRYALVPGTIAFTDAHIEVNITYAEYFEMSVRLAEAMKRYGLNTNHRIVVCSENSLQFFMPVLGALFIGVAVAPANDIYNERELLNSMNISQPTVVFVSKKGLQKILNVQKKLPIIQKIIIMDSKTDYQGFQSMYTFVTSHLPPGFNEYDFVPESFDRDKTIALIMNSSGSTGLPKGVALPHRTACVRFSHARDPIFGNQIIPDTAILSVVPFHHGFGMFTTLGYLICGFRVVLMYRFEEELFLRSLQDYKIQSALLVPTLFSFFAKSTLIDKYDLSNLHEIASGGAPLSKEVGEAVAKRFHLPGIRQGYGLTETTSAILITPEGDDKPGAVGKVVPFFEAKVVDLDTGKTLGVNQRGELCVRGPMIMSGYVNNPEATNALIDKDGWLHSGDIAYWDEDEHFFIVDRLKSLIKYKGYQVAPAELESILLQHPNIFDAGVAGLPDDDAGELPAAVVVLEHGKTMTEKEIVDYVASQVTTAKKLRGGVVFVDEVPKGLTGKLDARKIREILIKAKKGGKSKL
# STAT1 act = STAT1 signaling activators, primary screen, cell-based, HTS, luciferase reporter. NIH 3T3 STAT1-luciferase reporter, IFN-gamma, luminescence; 100% = IFN-gamma alone, no compound. activation (% of control), % at 5.5 µM. actives 2.6% (n = 200,000);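 active = activation above the screen-wide mean activation plus 3 SD, cut at about 130% in these data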;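 also: raw ratio to IFN-gamma control signal so 100% means no change and 0% no light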
# NF-kB neuron act = activators of NF-kB expression in neurons, primary screen, cell-based, HTS | human neuronal cells, NF-kB reporter expression; stronger effect = higher value | fold change at 12.5 µM | actives 1.6% (n = 190,000); in the data active = fold change above about 3.3
# FLuc act counter = FLuc activators, initial screening, artefact control for FLuc-dependent activation tests, biochemical, ATPlite luminescence | Luciferin 4-monooxygenase (Photinus pyralis), P08659 | ATPlite luciferase biochemical, 10 min; 0 = ATP-free wells, 1 = DMSO control | activation factor at 10 µM | 200,000 tested, under 10 active | AID 1027, 2008;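 active = luciferase activation factor, scaled between plate controls, of at least 2 with compound at 10 µM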
#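 assay system = Luciferase/luciferin detection reagent, cell-free biochemical luciferase assay | also added = ATP substrate | times = 10 min post-reagent at room temperature | measured by = luminescence from luciferase reaction | measure = luciferase activation, seen as luminescence increase over controls | benchmarks = low control with PBS replacing ATP, high control enzyme plus ATP without compound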
# Starred values were filed as active, the others as inactive; . = no result given.
SMILES,Pf gamet viab,APP 5'UTR act,FLuc inhib CS,STAT1 act,NF-kB neuron act,FLuc act counter
CC(=O)Nc1cccc(-c2cn3ccc(C)cc3n2)c1,5.5,98.4,76.3*,128.8*,4.18*,0.2
Cc1cc2nc(-c3ccc(SCC(=O)Nc4ccc(S(=O)(=O)NC5CC5)cc4)nc3)[nH]c2cc1C,0.9,131.5,86.3*,146.9*,5.93*,0.1
COc1cccc(NC(=O)COc2ccccc2C(N)=O)c1,.,87.0,68.1*,134.4*,3.07,0.3
COC(=O)CSc1cnc2ccccc2n1,.,-4.7,-11.2,104.0,1.1,1.1
Clc1ccc(SCc2cn3ccccc3n2)cc1,-9.9,95.3,43.0,133.0*,2.96,0.6
Cc1ccc(/C=C2\Sc3ccccc3C2=O)s1,.,28.2,87.3*,92.9,5.52*,0.1
CCOC(=O)C1=C(C)n2c(s/c(=C/c3cccc([N+](=O)[O-])c3)c2=O)=NC1c1ccc(O)c(OC)c1 (centres undefined),.,1.9,-4.9,100.6,6.84*,1
Cc1csc(NC(=O)/C=C/c2ccc3c(c2)OCO3)n1,-5.5,109.9,77.2*,59.0,1.3,0.2
CCCOc1ccc(CSc2nc3ccccc3[nH]2)cc1,3.2,124.8,63.8*,92.1,3.45*,0.4
O=C(Nc1sc2c(c1C(=O)O)CCCC2)c1cccs1,-17.3,67.6,38.2,121.5,2.01,0.6
Cc1ccc(/C=N/Nc2cccc3cccnc23)c(O)c1,.,93.4,59.5*,103.6,7.48*,0.4
COc1ccc(C(=O)Nc2ccccc2C(=O)N/N=C/c2ccco2)cc1,17.6,17.4,96.9*,74.4,1.18,0
CN(c1cccc(NC(=O)COc2ccc(Cl)cc2Cl)c1)S(C)(=O)=O,.,40.2,69.2*,105.7,1.34,0.3
Cc1oc2ccc(Br)cc2c(=O)c1-c1nn[nH]n1,.,-6.9,-5.0,107.9,1.02,1.1
Cc1ccc(/C=N/Nc2ncc(Cl)cc2Cl)s1,5.2,6.1,23.4,125.0,1.89,0.8
COc1ccc(N=Cc2nc(-c3ccco3)oc2O)cc1,4.2,25.8,37.6,135.6*,2.36,0.6
COc1cc(C(=O)c2ccccc2)c(OC)cc1C(=O)Nc1ccc(O)cc1,-3.5,-2.9,-3.2,96.2,1.26,1
CCOc1ccc(C2=NNC(c3cccnc3)=Nc3ccc(OC)cc32)cc1,-12.6,-4.6,45.3,102.6,0.94,0.5
C=CCN(CC=C)C(=O)Cc1ccc(F)cc1,.,-2.8,-3.5,103.7,1.11,1
CCOc1ccc(C2=NNC(c3cccs3)=Nc3ccc(OC)cc32)cc1,16.9,7.8,-1.1,100.2,6.43*,1
Cc1cccn2cc(CSc3ccccc3N)nc12,-4.8,-3.0,23.5,139.0*,3.21,0.8
CC1CCc2c(nc3sc4c(c3c2N)CCCC4)C1 (centres undefined),19.8,65.2,26.8,134.6*,1.8,0.7
Cc1cc(C(=O)CSc2ncccn2)c(C)n1Cc1ccco1,3.2,141.2*,63.5*,86.2,4.32*,0.4
CSc1ccccc1C(=O)Nc1ncc(C)s1,.,-8.4,-2.3,108.2,1.22,1
O=C(Cn1cnc2ccccc2c1=O)c1ccc(Br)cc1,-12.8,36.9,-0.7,143.8*,2.88,1
CC(C)c1cc(C(=O)Nc2cc(Br)ccc2O)no1,.,37.9,4.6,102.4,7.54*,1
CCN(CC)c1ccc(NC(=O)COC(=O)/C=C/c2nc3ccccc3s2)cc1,-19.5,-9.7,-2.8,101.9,0.9,1
O=C(Nc1ccccc1)c1cccc(S(=O)(=O)N2CCCCC2)c1,-36.9,9.8,-10.4,91.5,0.89,1.1
CCCCN1C=CC(=C2N=c3cccc([N+](=O)[O-])c3=N2)C=C1,10.3,28.1,0.7,111.1,1.01,1
